Assay results published in publication PMC5325675 (Molecular cell, 2017).
Positions count from the first letter of the chain named.

Legend:
[1] = molecular target: T1, PTP1B (residues 1-301) (Homo sapiens, UniProt P18031); assay: Fluorescence affinity measurement of inhibitor binding to PTP1B; conditions: binding to PTP1B (wt, 1-301); Table S1
T1 sequence (P18031 1-301): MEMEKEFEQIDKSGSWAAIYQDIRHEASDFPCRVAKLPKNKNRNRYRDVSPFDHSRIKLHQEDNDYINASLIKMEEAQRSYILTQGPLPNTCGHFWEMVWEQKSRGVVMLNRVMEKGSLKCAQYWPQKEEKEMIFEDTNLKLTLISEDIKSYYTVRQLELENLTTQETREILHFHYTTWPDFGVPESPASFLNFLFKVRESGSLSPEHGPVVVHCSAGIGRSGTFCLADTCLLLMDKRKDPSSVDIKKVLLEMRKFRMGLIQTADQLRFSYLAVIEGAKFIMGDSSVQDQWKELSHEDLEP

[2] = molecular target: T2, PTP1BN193A (Homo sapiens, UniProt P18031, N193A); assay: pNPP activity assay with TCS401; assay type: biochemical
T2 sequence (P18031 1-301 N193A): T1 sequence (P18031 1-301) with N193A
Summary of the method: (§1)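 Freshly prepared enzyme (0.15 µM) in 50 mM HEPES pH 7.5, 150 mM NaCl, 0.5 mM TCEP was run with pNPP (0-6000 µM), with or without test compound at 100 or 300 µM (0.4 or 1.2% DMSO). Reactions ran 30 min at 30°C, were stopped with 0.5 M NaOH and read at 405 nm, minus no-enzyme blanks. Km came from Michaelis-Menten fits and Ki from Km,obs = Km(1+[I]/Ki). Duplicates, repeated 3-6 times.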

[3] = molecular target: T3, PTP1BΔ7 (residues 1-284) (Homo sapiens, UniProt P18031); assay: Fluorescence affinity measurement, PTP1BΔ7; conditions: binding to PTP1BΔ7
T3 sequence (P18031 1-284): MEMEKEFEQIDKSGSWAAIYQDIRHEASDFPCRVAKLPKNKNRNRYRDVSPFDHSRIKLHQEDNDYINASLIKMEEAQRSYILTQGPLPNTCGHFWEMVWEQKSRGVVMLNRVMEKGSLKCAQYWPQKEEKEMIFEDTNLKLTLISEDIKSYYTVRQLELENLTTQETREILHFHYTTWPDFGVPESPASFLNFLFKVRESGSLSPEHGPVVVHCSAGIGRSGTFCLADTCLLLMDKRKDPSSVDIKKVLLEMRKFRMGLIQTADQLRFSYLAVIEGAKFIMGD
Summary of the method: (§2)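 Human PTP1B catalytic domain (residues 1-301; Δ7 is 1-284) was expressed in E. coli BL21(DE3) RIL and the His-tag removed with TEV. Protein at 2.5 µM in 50 mM HEPES pH 7.5, 150 mM NaCl, 0.5 mM TCEP was titrated with test compound (0-140 µM), with a DMSO-only control. Fluorescence was read at excitation 280 nm, emission 300-550 nm. KD came from a quadratic single-site fit; triplicate.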

[4] = molecular target: T4, PTP1BYAYA (Y152AY153A) (Homo sapiens, UniProt P18031, Y152A/Y153A); assay: Fluorescence affinity measurement, PTP1BYAYA; conditions: binding to PTP1BYAYA
T4 sequence (P18031 1-301 Y152A/Y153A): T1 sequence (P18031 1-301) with Y152A, Y153A
Summary of the method: as §2

[5] = molecular target: T5, PTP1BT178A (Homo sapiens, UniProt P18031, T178A); assay: Fluorescence affinity measurement, PTP1BT178A; conditions: binding to PTP1BT178A
T5 sequence (P18031 1-301 T178A): T1 sequence (P18031 1-301) with T178A
Summary of the method: as §2

[6] = molecular target: T6, PTP1BΔ7 (Homo sapiens, UniProt P18031); assay: pNPP activity assay with TCS401; assay type: biochemical
T6 sequence (P18031 1-284): T3 sequence (P18031 1-284)
Summary of the method: as §1

[7] = molecular target: T7, PTP1BP185G (Homo sapiens, UniProt P18031, P185G); assay: Fluorescence affinity measurement, PTP1BP185G; conditions: binding to PTP1BP185G (catalytically dead variant)
T7 sequence (P18031 1-301 P185G): T1 sequence (P18031 1-301) with P185G
Summary of the method: as §2

[8] = molecular target: T8, PTP1BL192A (Homo sapiens, UniProt P18031, L192A); assay: Fluorescence affinity measurement, PTP1BL192A; conditions: binding to PTP1BL192A
T8 sequence (P18031 1-301 L192A): T1 sequence (P18031 1-301) with L192A
Summary of the method: as §2

[9] = molecular target: T2, PTP1BN193A; assay: Fluorescence affinity measurement, PTP1BN193A; conditions: binding to PTP1BN193A
Summary of the method: as §2

[10] = molecular target: T9, PTP1BYAYA (Homo sapiens, UniProt P18031, Y152A/Y153A); assay: pNPP activity assay with TCS401; assay type: biochemical
T9 sequence (P18031 1-301 Y152A/Y153A): T1 sequence (P18031 1-301) with Y152A, Y153A
Summary of the method: as §1

`O=C(O)C(=O)Nc1sc2c(c1C(=O)O)CCNC2` [TCS401] was tested, and the Kd [1] was roughly 26 µM, the “Ki (competition between substrate and TCS401) compared with PTP1B” value (shortened to “Ki … compared with PTP1B”) [2] was “higher Ki values” and the Kd [3] was 33 ± 6 µM. The Kd [4] was 26 ± 3 µM, the Kd [5] was 45 ± 3.5 µM and the “Ki … compared with PTP1B” value [6] was “higher Ki values”. The Kd [7] was 20 ± 0.6 µM, the Kd [8] was 39 ± 6 µM and the Kd [9] was 37 ± 4 µM. The “Ki … compared with PTP1B” value [10] was “higher Ki values”.
